High-throughput results as filed in PubChem.
SUMO1 PPI mod – SUMO1-SIM interaction modulation; P63165; SUMO1 binding to a labelled peptide, TR-FRET, 1 h; inhibition, % at 20 µM; 360,000 compounds, 0.33% hits; AID 602429; in the data active means inhibition above about 37%
CSN deneddyl inh – CSN deneddylation inhibition; Purified CSN, SCF-Nedd8-OG deneddylation, fluorescence polarization; Q92905; inhibition, % at 12.5 µM; 360,000 compounds, 0.38% hits;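 active means pattern-corrected inhibition above about 35%, with an unprinted fluorescence ratio check between 0.5 and 1.5, limit read from the data, passing the limit was not always enough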
Target sequence (Q92905 whole entry, looked up, one chain of several): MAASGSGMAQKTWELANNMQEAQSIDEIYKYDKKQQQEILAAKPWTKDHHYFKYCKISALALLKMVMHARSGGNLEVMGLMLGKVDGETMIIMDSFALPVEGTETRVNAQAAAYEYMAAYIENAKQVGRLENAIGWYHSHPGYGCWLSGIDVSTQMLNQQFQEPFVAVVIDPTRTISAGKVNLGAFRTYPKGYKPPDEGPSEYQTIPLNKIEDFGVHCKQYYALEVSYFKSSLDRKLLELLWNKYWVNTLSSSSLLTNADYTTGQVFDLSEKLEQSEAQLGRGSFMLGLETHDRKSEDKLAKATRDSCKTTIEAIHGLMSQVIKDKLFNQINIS
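Test system: purified human Csn5 enzyme expressed in HEK293T cells. Amount: 0.24 nM enzyme. Reagent: SCFSkp2-Nedd8OG substrate at 10 nM final. Schedule: 90 min incubation of compound, enzyme and substrate at room temperature. Detection: fluorescence polarization. Read-out: % inhibition of substrate cleavage by Csn5.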
LMPTP block – blocks human LMPTP phosphatase | P24666 | recombinant LMPTP-A, OMFP fluorogenic substrate, fluorescence intensity | inhibition, % at 20 µM | 360,000 compounds, 0.22% hits;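 active means compounds that cut the enzyme signal by at least half of the control window in the single-dose screen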
Target sequence (P24666 whole entry, looked up): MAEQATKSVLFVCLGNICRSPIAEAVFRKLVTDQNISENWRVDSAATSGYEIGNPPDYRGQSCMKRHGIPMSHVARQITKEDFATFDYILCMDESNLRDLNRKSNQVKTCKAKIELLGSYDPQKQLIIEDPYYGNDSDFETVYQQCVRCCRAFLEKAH
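Assay system: LMPTP-A enzyme. Input: 0.625 nM LMPTP-A final. Probe or stimulus: 400 µM OMFP. Compound dosing: single 20 µM dose. Schedule: 50 min dark incubation at room temperature. Detection: fluorescence intensity of OMFP turnover product. Read-out: percent inhibition versus substrate-only and uninhibited controls. Benchmarks: no-enzyme low control, uninhibited high control.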
DNMT1 block – DNMT1 (human) enzyme inhibition. P26358. DNMT1 molecular beacon, Hinp1I cleavage, fluorescence. inhibition (reported as % activation of signal), % at 10 µM. 360,000 compounds, 0.83% hits. AID 588458; in the data active means inhibition above about 50%
STEP block – blocks human striatal-enriched tyrosine phosphatase. P54829. recombinant STEP, OMFP fluorogenic substrate, fluorescence. inhibition, % at 20 µM. 360,000 compounds, 0.25% hits;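 active means inhibition at 20 µM, scaled per plate between control wells, above about 37%, limit read from the data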
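Assay system: isolated STEP enzyme. Buffer or medium: pH 6.0 Bis-Tris with DTT and Tween 20. Also added: fluorogenic phosphatase substrate OMFP at 25 µM final. Dosing: 20 µM, 1% DMSO. Timing: 20 min reaction, room temperature, in the dark. Measured by: fluorescence intensity, excitation 480 nm, emission 540 nm. Evaluation: normalized % inhibition.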
Scp-1 inhibitor – blocks human Scp-1 phosphatase activity | Q9GZU7 | Recombinant Scp1, phosphopeptide, malachite green phosphate absorbance | inhibition, % at 20 µM | 340,000 compounds, 0.88% hits | AID 493091;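 active means inhibition above about 50% at 20 µM, limit read from the data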
Target sequence (Q9GZU7 76-261 limits assumed): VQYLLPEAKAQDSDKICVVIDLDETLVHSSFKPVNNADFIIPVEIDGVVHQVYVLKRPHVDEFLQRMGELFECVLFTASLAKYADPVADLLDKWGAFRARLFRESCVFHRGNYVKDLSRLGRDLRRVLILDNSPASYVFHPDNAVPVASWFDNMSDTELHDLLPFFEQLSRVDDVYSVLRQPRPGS
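System: truncated SCP-1 phosphatase (76-261aa); medium: Tris acetate buffer pH 5.5 with MgCl2 and Tween-20; incubation: 45 min room-temperature reaction, 5 min colour, 30 min stabiliser; compound: single 20 µM dose, 1% DMSO; reagent: Phosphorylated 17-residue peptide substrate; read-out: % inhibition at 20 µM; technique: colorimetric free-phosphate detection, absorbance 630 nm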
Scp1 confirm – confirmation of human Scp-1 phosphatase inhibitors | shares compounds with Scp-1 inhibitor | recombinant SCP-1 catalytic domain, phosphate release, malachite green absorbance | inhibition, % at 20 µM | 2,500 compounds, 61% hits
MG interference – interferes with malachite green readout, flagging false Scp-1 hits; shares compounds with Scp-1 inhibitor; Colorimetric interference counterscreen, malachite green absorbance 630 nm; apparent inhibition (interference), % at 20 µM; 2,500 tested, under 10 active; AID 540313;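 further: compounds added after enzyme reaction finished so only phosphate colour detection is probed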
Scp1 DSF – Scp-1 (human) binding by thermal shift; shares compounds with Scp-1 inhibitor; Recombinant SCP1, Sypro Orange thermal shift Tm; thermal shift relative to vanadate control, % at 40 µM; 1,500 compounds, 25% hits; AID 540329;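 active means substances whose mean melting-temperature shift, as a percentage of the reference inhibitor's shift, reaches about 5.3%, limit read from the data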
Hits are given with their value; - = inactive; . = no result shown. The list is not random: actives were taken first. Their share in the collection is about 2%.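 How the source made its calls, unless noted: active means inhibition of at least 30% at 20 µM; inactive means the rest.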

SMILES | SUMO1 PPI mod | CSN deneddyl inh | LMPTP block | DNMT1 block | STEP block | Scp-1 inhibitor | Scp1 confirm | MG interference | others
CC(C)c1ccc(-c2c(C#N)c(N)nc3c2CCCCC3)cc1 | - | - | - | - | - | 100 | - | -
CCN1C(=NCc2cc(OC)c(OC)c(OC)c2)N[C@@H](c2ccccc2)C(C(=O)OC)=C1C | - | - | - | - | - | 54.2 | - | -
CC(C)c1ccc(NS(=O)(=O)c2ccc3c(c2)oc(=O)n3C)cc1 | - | - | - | - | - | - | - | -
Cn1c(SCC(=O)NCc2ccco2)nnc1-c1ccccc1 | - | - | - | - | - | - | . | .
C=CCn1c(Cc2cccs2)nnc1SCC(=O)NCc1ccco1 | - | - | - | - | - | 53 | 47 | - | Scp1 DSF=-
Cc1cccc(C)c1NC(=O)Nc1nnc([C@H]2C[C@H](O)[C@@H](CO)O2)s1 | - | - | - | - | - | . | . | .
C=CCn1c(SCC(=O)NCc2ccco2)nnc1C1CCCCC1 | - | - | - | - | - | - | . | .
COCCCn1c(C(=O)N2CCOCC2)cc2c(=O)n3cccc(C)c3nc21 | - | - | - | - | - | - | . | .
CC(=O)Nc1ccc(S(=O)(=O)N(C)CC(=O)OCC(=O)N2CCN(C(=O)c3ccco3)CC2)cc1 | - | - | - | - | - | 74 | 71 | - | Scp1 DSF=-
Cc1cc(C(=O)NCc2ccccc2F)c2ccccc2n1 | - | - | - | - | - | - | . | .
O=C1NC2(CCCCC2)C(=O)N1CC(=O)N(Cc1ccccc1)c1ccccc1 | - | - | - | - | - | - | . | .
COC(=O)Cn1c(=NC(=O)c2nc3ccccc3s2)sc2cc(S(N)(=O)=O)ccc21 | - | - | - | - | - | 63.7 | 51.6 | - | Scp1 DSF=-
O=c1cc(O)c2ccc(O)cc2o1 | - | - | - | - | - | - | . | .
Cc1ccc2cc(C)c3nnc(SCC(=O)NCc4ccco4)n3c2c1 | - | - | - | - | - | 78 | 57 | - | Scp1 DSF=-
CCN1C[C@@H]2[C@@H]3C(=O)N(Cc4ccccc4)C(=O)[C@@H]3[C@](C)(C1=O)N2C(=O)c1ccccc1 | - | - | - | - | - | - | . | .
O=C(NNC(=O)c1ccccc1Cl)c1cccs1 | - | - | - | - | - | 75.7 | - | -
C[n+]1cccc(/C=N/NC(=O)CC23CC4CC(CC(C4)C2)C3)c1 | - | - | - | - | - | 83 | - | -
CCOc1ccc2nc(S(=O)(=O)NC(=O)C3(C)CCN3C(=O)CCc3cccs3)sc2c1 (stereo not drawn) | - | - | - | - | - | . | . | .
CCn1ccnc1CN(C)C(=O)C1CCC(=O)N(CCc2cccc(F)c2)C1 (stereo not drawn) | - | - | - | - | - | - | . | .
COCc1cc(C)nc(SCC[N+](C)(C)CC(=O)Nc2cccc(C(F)(F)F)c2)c1C#N | - | - | - | - | - | - | . | .
Nc1cccc2c1C(=O)c1ccc(Cl)cc1C2=O | - | - | - | - | - | 50 | - | -
O=C(O)CCSc1nnc(SCC(=O)NC2CCS(=O)(=O)C2)s1 (stereo not drawn) | - | - | - | - | - | 101 | - | -
COc1cc(C(=O)OCCCN=C2NS(=O)(=O)c3ccccc32)cc(OC)c1OC | - | - | - | - | - | - | . | .
CC(C)C[C@@H](CN)NC(=O)c1nc[nH]c1C(=O)N[C@@H](CC(C)C)C(=O)CNC[C@H](C)NC(=O)c1nc[nH]c1C(=O)N[C@@H](C)C(=O)O | - | - | - | - | - | - | . | .
C[C@H](CO)N1C[C@H](C)[C@@H](CN(C)C(=O)NC2CCCCC2)Oc2ccc(NS(=O)(=O)c3cn(C)cn3)cc2C1=O | - | - | - | - | - | - | . | .
SMILES | SUMO1 PPI mod | CSN deneddyl inh | LMPTP block | DNMT1 block | STEP block | Scp-1 inhibitor | Scp1 confirm | MG interference | others
CC(=O)c1cc(NC(=O)c2cccc(C(F)(F)F)c2)c(=O)oc1/C=C/N(C)C | - | - | - | - | - | - | . | .
NC(=O)NC(=O)COC(=O)c1ccc(OC(F)(F)F)cc1 | - | - | - | - | - | - | . | .
Cc1ccc(NC(=O)N2CCCC2C(=O)NCC2CCCCC2)cc1 (stereo not drawn) | - | - | - | - | - | - | . | .
COc1cc2c(cc1OC)-c1cc3ccc(OC)c(OC)c3c[n+]1CC2 | - | - | - | - | - | - | . | .
COc1ccc(C2c3[nH]c4ccccc4c3C[C@H]3C(=O)N(c4ccccc4C(=O)N4CCC[C@H]4C(=O)O)C(=O)N23)cc1 (stereo partly drawn) | - | - | - | - | - | - | . | .
CC(=O)C1=C(O)C(=O)N(c2ccc(Br)cc2)C1c1ccc(Br)cc1 (stereo not drawn) | - | - | - | - | - | - | . | .
COc1cccc(C(C(=O)NCC2CCCO2)N(C(=O)Cn2nnc3ccccc32)c2ccccc2C(C)=O)c1OC (stereo not drawn) | - | - | - | - | - | - | . | .
Cn1c(=O)oc2cc(S(=O)(=O)Nc3ccc(Cl)cc3)ccc21 | - | - | - | - | - | - | . | .
N#Cc1ccccc1NC(=O)COC(=O)c1ccc2c(c1)OCO2 | - | - | - | - | - | - | . | .
CC(=O)Nc1ccc(S(=O)(=O)/N=C2/NC(=O)/C(=C\c3ccco3)S2)cc1 | - | - | - | 51 | - | 53 | 54 | - | Scp1 DSF=10
CCCNCc1cc(OC)c(OCc2ccccc2)cc1Br | - | - | - | - | - | - | . | .
COc1ccc(/C=N/Nc2ncc(Br)cn2)c(OC)c1 | - | 62 | - | - | - | 57 | 38 | - | Scp1 DSF=-
O=C(Nc1ccc2c(c1)C(=O)NC2=O)c1cccc(C(F)(F)F)c1 | - | - | - | - | - | 88 | 53 | - | Scp1 DSF=-
Cc1cccc(OCC(=O)Nc2ccc(C(=O)Nc3ccccc3C(=O)O)cc2)c1 | - | - | - | - | - | . | . | .
O=C(COc1ccccc1)NC1C(=O)N2C(C(=O)O)=C(Cl)CSC12 (stereo not drawn) | - | - | - | - | - | - | . | .
CN(CCCn1ccc(N)nc1=O)Cc1ccco1 | - | - | - | - | - | . | . | .
CC(=O)N1CCCc2cc(S(=O)(=O)CCC(=O)N3CCN(c4cccc(C)c4)C(C)C3)ccc21 (stereo not drawn) | - | - | - | - | - | 50 | - | -
CCCN1CCN(C(=S)Nc2ccc(S(N)(=O)=O)cc2)CC1 | - | - | - | - | - | - | . | .
CC(=O)c1sc(NC(=O)C2CC(=O)N(Cc3ccccc3)C2)nc1-c1ccccc1 (stereo not drawn) | - | - | - | - | - | - | - | -
CN(C)CCCn1c(N)c(C#N)c2nc3ccccc3nc21 | - | - | - | - | - | - | . | .
